In EPA's CvTdb concentration-time database:

Assays:
Rat [1] = test: concentration in urine after dosing; details: dosed: dibromoacetic acid, oral, Male, F344
Rat [2] = test: concentration in urine after dosing; details: dosed: dibromoacetic acid, 100 mg/kg, oral, Male, F344
Rat [3] = test: concentration in urine after dosing; details: dosed: dibromoacetic acid, 40 mg/kg, oral, Male, F344
Rat [4] = test: concentration in urine after dosing; details: dosed: dibromoacetic acid, 100 mg/kg, oral, Male, F344; remark: listed apart in the source
Rat [5] = test: concentration in urine after dosing; details: dosed: dibromoacetic acid, 40 mg/kg, oral, Male, F344; remark: listed apart in the source
rat [6] = test: concentration in blood after dosing
human [7] = test: concentration in blood after dosing; negative times count back from the end of exposure; details: dosed: ethylbenzene, 33 ppm, inhalation, duration: 7 hr
Procedure, shortened: (§1)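 Data points giving concentration or amount against time came from published in vivo toxicokinetic studies and from two structured collections. PubMed searching, classifier screening and manual review located the studies. Most points were digitised from plot screenshots using WebPlotDigitizer, the rest were copied from tables, and all keep their reported units.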

Rat [8] = test: concentration in adipose after dosing; details: 144 h; dosed: Tamoxifen citrate; 300 ug/mL; oral; Female; F344
Rat [9] = test: concentration in adipose after dosing; details: 72 h; dosed: Tamoxifen citrate; 100 ug/mL; oral; Female; F344
Rat [10] = test: concentration in adipose after dosing; details: 144 h; dosed: Tamoxifen citrate; 100 ug/mL; oral; Female; F344
Rat [11] = test: concentration in adipose after dosing; details: oral, Female, F344
Rat [12] = test: concentration in adipose after dosing; details: 144 h; dosed: Tamoxifen citrate; 100 ug/mL; oral; Female; F344; remark: listed apart in the source
Rat [13] = test: concentration in adipose after dosing; details: 144 h; dosed: Tamoxifen; 300 ug/mL; oral; Female; F344
Rat [14] = test: concentration in adipose after dosing; details: 144 h; dosed: Tamoxifen citrate; 300 ug/mL; oral; Female; F344; remark: listed apart in the source
Rat [15] = test: concentration in plasma after dosing; details: 72 h, 300 ug/mL, oral, Female, F344
Rat [16] = test: concentration in adipose after dosing; details: 144 h; dosed: Tamoxifen citrate; 300 ug/mL; oral; Female; F344; remark: listed apart in the source
Rat [17] = test: concentration in adipose after dosing; details: 144 h; dosed: Tamoxifen; 300 ug/mL; oral; Female; F344; remark: listed apart in the source
Rat [18] = test: concentration in adipose after dosing; details: 144 h; dosed: Tamoxifen; 300 ug/mL; oral; Female; F344; remark: listed apart in the source
rat [19] = test: concentration in blood after dosing; negative times count back from the end of exposure; details: inhalation
human [20] = test: amount in urine after dosing (umol); details: dosed: tert-amyl methyl ether, 38.4 ppm, inhalation, duration: 4 hr
Procedure, shortened: as §1

O=C(O)C(=O)O [Oxalic acid]
concentration in urine [ng/mL], Rat [1]
Details	0 h	4 h	8 h	24 h	48 h
40 mg/kg	74600	52700	63500	89100	116000
100 mg/kg	64800	105000	–	108000	154000

concentration in urine [ng/mL]
Details	0 h	2 h	4 h	8 h	24 h	48 h
Rat [2]	63600	78100	108000	98200	103000	224000
Rat [3]	63000	–	–	71100	99300	133000
Rat [4]	53400	–	133000	–	68000	72600
Rat [5]	63800	26200	–	–	88700	130000

CCc1ccccc1 [ethylbenzene]
rat [6], dosed: ethylbenzene, 50 ppm, inhalation, duration: 4 hr
Details	concentration in blood [ng/mL]
0.4948 h	531
0.9897 h	315
1.498 h	193
1.993 h	146
272 s	821

human [7]
Details	concentration in blood [ng/mL]
0.4921 h	254
0.9902 h	197

human [7], during exposure
Details	concentration in blood [ng/mL]
-1.491 h	518
-0.514 h	497

O=C[O-] [formate]
rat [6], dosed: methanol, 100 mg/kg, iv, male, CDF(F344)/CrlBR
Details	concentration in blood [ng/mL]
0.1321 h	3240
0.4419 h	3230
0.9757 h	3130
1.457 h	3580
1.923 h	2560
2.94 h	2070
4.456 h	1030
5.99 h	73.9
7.984 h	1330
119 s	740

CC/C(=C(/c1ccc(O)cc1)c1ccc(OCCN(C)C)cc1)c1ccccc1 [trans-4-Hydroxytamoxifen]
Details	concentration in adipose [ng/g]
Rat [8]	10.3
Rat [9]	5.3
Rat [10]	6.12
Rat [12]	5.04
Rat [13]	9.08
Rat [14]	9.08
Rat [16]	5.1
Rat [17]	10.3
Rat [18]	5.1

concentration in adipose [ng/g], Rat [11]
Details	72 h	144 h
dosed: Tamoxifen citrate, 100 ug/mL	8.8	4.35
dosed: Tamoxifen citrate, 300 ug/mL	–	2.96
dosed: Tamoxifen, 300 ug/mL	–	2.96

Rat [15]
Details	concentration in plasma [ng/mL]
dosed: Tamoxifen	1.87
dosed: Tamoxifen citrate	1.87

C=CC#N [acrylonitrile]
rat [6], dosed: acrylonitrile, inhalation, duration: 3 hr, male, Sprague-Dawley
Details	concentration in blood [ng/mL]
0.103 h, 186 ppm	329
0.1717 h, 291 ppm	588
0.1772 h, 186 ppm	250
0.1774 h, 254 ppm	263
0.2565 h, 291 ppm	287
0.2613 h, 254 ppm	235
0.2676 h, 186 ppm	115
90 s, 254 ppm	1640
94 s, 291 ppm	1960
110 s, 186 ppm	911
337 s, 291 ppm	926
345 s, 254 ppm	473

rat [6], dosed: acrylonitrile, iv, male, Fisher 344 CDF(F344)/CrlBR
Details	concentration in blood [ng/mL]
0.1675 h, 84 mg/kg	28200
0.1682 h, 3.4 mg/kg	740
0.1683 h, 55 mg/kg	27200
0.1717 h, 47 mg/kg	13400
0.2068 h, 55 mg/kg	21000
0.208 h, 3.4 mg/kg	430
0.2102 h, 47 mg/kg	11800
0.2128 h, 84 mg/kg	27300
0.2495 h, 3.4 mg/kg	259
0.2506 h, 55 mg/kg	17400
0.2512 h, 84 mg/kg	22400
0.2575 h, 47 mg/kg	10900
0.5008 h, 55 mg/kg	6770
0.5014 h, 3.4 mg/kg	140
0.5026 h, 47 mg/kg	3040
0.5056 h, 84 mg/kg	11300
0.6636 h, 55 mg/kg	3100
0.6706 h, 47 mg/kg	1600
0.6711 h, 84 mg/kg	6700
0.9964 h, 55 mg/kg	393
1.005 h, 47 mg/kg	287
1.006 h, 84 mg/kg	1590
1.248 h, 55 mg/kg	396
1.25 h, 47 mg/kg	244
1.25 h, 84 mg/kg	532
182 s, 3.4 mg/kg	4950
183 s, 55 mg/kg	71400
188 s, 84 mg/kg	156000
196 s, 47 mg/kg	52800
303 s, 55 mg/kg	47200
306 s, 3.4 mg/kg	3110
307 s, 84 mg/kg	88300
309 s, 47 mg/kg	38100

ClC(Cl)(Cl)Cl [carbon tetrachloride]
concentration in blood [ng/mL], rat [19], dosed: carbon tetrachloride, duration: 120 min
Details	100 ppm	1000 ppm
0.1277 h	401	4510
0.2902 h	401	–
0.305 h	–	4270
0.4232 h	340	–
0.4675 h	–	4510
0.6891 h	240	–
0.7039 h	–	4750
0.9551 h	240	–
0.9698 h	–	3670
1.457 h	240	–
1.472 h	–	2640
1.96 h	–	2860
1.975 h	140	–
2.462 h	140	1020
2.965 h	140	1060
3.954 h	40.1	–
3.969 h	–	761
4.944 h	40.1	–
4.974 h	–	701
5.979 h	20	–
5.993 h	–	441
7.013 h	–	220
7.988 h	–	220
8.993 h	–	240
9.983 h	–	160
194 s	–	6310
247 s	501	5190

rat [19], dosed: carbon tetrachloride, duration: 120 min, during exposure
Details	concentration in blood [ng/mL]
-179 s, 1000 ppm	11200
-125 s, 100 ppm	681
-1.941 h, 1000 ppm	5690
-1.867 h, 1000 ppm	7110
-1.852 h, 100 ppm	441
-1.793 h, 100 ppm	601
-1.69 h, 100 ppm	741
-1.675 h, 1000 ppm	7550
-1.527 h, 100 ppm	481
-1.498 h, 1000 ppm	6170
-1.276 h, 1000 ppm	7510
-1.261 h, 100 ppm	421
-1.054 h, 1000 ppm	6930
-1.025 h, 100 ppm	561
-0.8032 h, 100 ppm	601
-0.7884 h, 1000 ppm	7730
-0.5668 h, 1000 ppm	8190
-0.5372 h, 100 ppm	461
-0.3008 h, 100 ppm	881
-0.2861 h, 1000 ppm	10000

ClC(Cl)Cl [chloroform]
rat [19], dosed: chloroform, 100 ppm, duration: 360 min
Details	concentration in blood [µg/g]
0.4971 h	0.55
2.006 h	0.151

rat [19], dosed: chloroform, 100 ppm, duration: 360 min, during exposure
Details	concentration in blood [µg/g]
-31 s	1.02
-5.747 h	0.18
-5.503 h	1.05
-4.997 h	1.05
-3 h	1.25

CC(C)(O)CC(=O)O [3-hydroxy-3-methyl-butyrate]
human [20]
Details	amount in urine
6.255 h	52.2
12.14 h	81.7
18.19 h	45.7
24.05 h	43.6
30.19 h	32.9
36.26 h	24.2
42.12 h	11.1
48.2 h	19.7
305 s	19.7
